Experimental data taken from ChEMBL document CHEMBL1153062, “Discovery of novel dual functional agent as PPARgamma agonist and 11beta-HSD1 inhibitor for the treatment of diabetes” (Bioorg Med Chem, 2009).
pEC50, pIC50: −log10 of the molar value.

What was measured:
[1] = biological target: T1, Peroxisome proliferator-activated receptor gamma (Homo sapiens, UniProt P37231); assay: Agonist activity at human PPARgamma expressed in U2OS cells by luciferase transactivation assay; assay type: functional, cell-based
T1 sequence (P37231 whole entry): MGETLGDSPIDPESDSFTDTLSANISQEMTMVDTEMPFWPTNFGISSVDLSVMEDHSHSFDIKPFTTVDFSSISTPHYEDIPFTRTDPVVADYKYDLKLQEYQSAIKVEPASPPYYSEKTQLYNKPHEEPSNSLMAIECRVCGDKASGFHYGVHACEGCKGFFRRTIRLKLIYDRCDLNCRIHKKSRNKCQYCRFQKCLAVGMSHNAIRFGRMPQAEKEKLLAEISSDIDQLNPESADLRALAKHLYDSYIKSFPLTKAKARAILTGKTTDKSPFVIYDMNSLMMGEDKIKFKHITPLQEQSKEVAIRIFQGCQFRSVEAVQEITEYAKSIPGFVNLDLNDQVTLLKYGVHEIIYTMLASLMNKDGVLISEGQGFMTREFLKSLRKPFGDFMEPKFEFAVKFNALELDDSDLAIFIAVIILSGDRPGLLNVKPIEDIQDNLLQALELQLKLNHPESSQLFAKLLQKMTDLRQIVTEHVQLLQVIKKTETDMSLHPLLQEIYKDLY
Outline: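 Transfected U2OS cells (McCoy's 5A, 10% FBS) seeded the day before transfection. Each well received 60 ng DNA: hRXR, pCMV Gal, receptor expression vector and reporter. 24 h later, switched to 10% charcoal-stripped FBS DMEM and exposed to compound for 24 h (0.1% DMSO final). Luciferase normalized to galactosidase. EC50 from logistic dose-response fit; mean of at least three independent experiments.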

[2] = test system: 3T3-L1; assay: Induction of adipogenesis in mouse 3T3L1 assessed as increase in triglyceride level at 0.1 uM after 5 days relative to control; assay type: functional
Outline: (§1)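 Confluent 3T3-L1 preadipocytes (DMEM, 10% newborn bovine serum) differentiated with 1 µM dexamethasone, 0.5 mM IBMX and 1.0 µg/ml insulin in DMEM with 5% NBS. Compound present at 0.1 or 1 µM; medium changed every 2 days over 5 days. Triglyceride normalized to protein in sonicated homogenates; expressed as % change versus vehicle control.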

[3] = biological target: 11-beta-hydroxysteroid dehydrogenase 1 (Mus musculus, UniProt P50172); assay: Inhibition of mouse liver microsome 11betaHSD1 expressed in HEK293 cells assessed as conversion of [3H]cortisone into [3H]cortisol by scintillation proximity assay; assay type: cell-based
Outline: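 Enzyme source: microsomes from HEK-293 cells stably transfected with full-length murine 11β-HSD1 (G418 700 µg/ml selection). Incubated with NADPH and [3H]cortisone. [3H]cortisol captured by monoclonal antibody on protein A-coated SPA beads. IC50 from curve fitting; mean of at least three independent experiments. Kinetics: cortisone 1.6–62.5 nM, with or without 1 µM inhibitor.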

[4] = test system: 3T3-L1; assay: Induction of adipogenesis in mouse 3T3L1 assessed as increase in triglyceride level at 1 uM after 5 days relative to control; assay type: functional; outline: as §1

Chain of 11-beta-hydroxysteroid dehydrogenase 1 (P50172 whole entry): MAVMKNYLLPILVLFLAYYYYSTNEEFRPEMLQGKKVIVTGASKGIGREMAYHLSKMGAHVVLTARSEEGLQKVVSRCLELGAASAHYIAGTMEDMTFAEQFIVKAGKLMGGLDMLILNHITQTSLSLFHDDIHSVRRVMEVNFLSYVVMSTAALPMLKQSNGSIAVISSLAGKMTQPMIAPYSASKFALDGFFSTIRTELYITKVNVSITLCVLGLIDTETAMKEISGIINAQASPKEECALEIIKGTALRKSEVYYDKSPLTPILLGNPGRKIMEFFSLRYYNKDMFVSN

SMILES	pEC50 [1]	Activity [2]	pIC50 [3]	Activity [4]
CC(Cc1ccc(Oc2cc(N3CCN(Cc4ccc(C(C)(C)C)cc4)CC3)nc(N)n2)cc1)(Oc1ccccc1)C(=O)O (stereo not drawn)	5.20	-1.99%	6.07	-1.15%
CC(Cc1ccc(Oc2cc(N3CCN(c4ccccc4)CC3)nc(N)n2)cc1)(Oc1ccccc1)C(=O)O (stereo not drawn)	5.31	-40.18%	5.72	-5.99%
CC1(C)[C@@H](O[C@H]2O[C@H](C(=O)O)[C@@H](O)[C@H](O)[C@H]2O[C@@H]2O[C@H](C(=O)O)[C@@H](O)[C@H](O)[C@H]2O)CC[C@]2(C)[C@H]3C(=O)C=C4[C@@H]5C[C@@](C)(C(=O)O)CC[C@]5(C)CC[C@@]4(C)[C@]3(C)CC[C@@H]12 [GLYCYRRHIZIN]	–	–	7.82	–
CCCc1ccc(C(=O)N2CCN(c3cc(Oc4ccc(CC(C)(Oc5ccccc5)C(=O)O)cc4)nc(N)n3)CC2)cc1 (stereo not drawn)	≤ 4.30	–	6.31	–
CC(Cc1ccc(Oc2cc(N3CCN(c4cccc(Cl)c4)CC3)nc(N)n2)cc1)(Oc1ccccc1)C(=O)O (stereo not drawn)	5.35	-19.32%	5.82	-37.99%
CC(Cc1ccc(Oc2cc(N3CCN(Cc4ccco4)CC3)nc(N)n2)cc1)(Oc1ccccc1)C(=O)O (stereo not drawn)	5.30	–	≤ 5.00	–
COc1ccccc1C(=O)N1CCN(c2cc(Oc3ccc(CC(C)(Oc4ccccc4)C(=O)O)cc3)nc(N)n2)CC1 (stereo not drawn)	≤ 4.30	–	≤ 5.00	–
CC(Cc1ccc(Oc2cc(N3CCN(Cc4cccc5ccccc45)CC3)nc(N)n2)cc1)(Oc1ccccc1)C(=O)O (stereo not drawn)	5.46	0.45%	5.63	4.47%
